Myeloid diff 2: induction of myeloid progenitor differentiation, primary screen, cell-based, flow cytometry, MLPCN library. calls only at 10 µM. AID 624256, 2012. hit rate 1% among 360,000. ER-HoxA9 myeloid progenitors, lysozyme-GFP differentiation;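 active = normalized GFP-positive differentiation at or above the plate's own cutoff, the solvent-only control mean plus 3 SD; inconclusive = no clear call, values can overlap the other calls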;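 note: cells exposed to compound for four days before flow analysis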
HNF4A DNA FP: change in binding of human HNF4A to DNA, primary screen, biochemical, fluorescence polarization, FITC-DNA. hit rate 0.3% among 360,000. activity change, % at 10 µM. 1 h. Hepatocyte nuclear factor 4-alpha (Homo sapiens), P41235; in the data active = activity change above about 30%, passing the limit was not always enough
CSN inh: inhibitors of CSN-mediated cullin deneddylation, primary screen, biochemical, fluorescence polarization, uHTS; COP9 signalosome complex subunit 5 (Homo sapiens), Q92905; Purified CSN, SCF-Nedd8-OG deneddylation; inhibition, % at 12.5 µM; hit rate 0.38% among 360,000; AID 651999, 2013;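 active = pattern-corrected inhibition above about 35%, with an unprinted fluorescence ratio check between 0.5 and 1.5, limit read from the data, passing the limit was not always enough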
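Assay system: Purified human Csn5 enzyme expressed in HEK293T cells | Amount: Enzyme 0.24 nM | Measured by: Fluorescence polarization readout | Medium: Tris/NaCl/DTT buffer, pH 7.5 | Compound dosing: One concentration, 12.5 µM, 0.25% DMSO | Times: 90 min incubation of compound, enzyme and substrate at room temperature | Control set: no-enzyme wells high, enzyme-with-substrate wells low | Read-out: % inhibition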
TPT1 inhibitor: Candida albicans TPT1 enzyme inhibitors, primary screen, biochemical, fluorescence polarization; tRNA 2'-phosphotransferase TPT1 (Candida albicans SC5314); recombinant caTPT1, FP RNA substrate dephosphorylation; inhibition, % at 5 µM; hit rate 0.81% among 300,000; AID 1962, 2009;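 active = inhibition above the mean of all tested compounds plus 3 SD, set per screening campaign, cut at about 24% in these data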
Rpn11 block: Rpn11 (PSMD14) deubiquitinase inhibitors, primary screen, biochemical, fluorescence polarization, uHTS. 26S proteasome non-ATPase regulatory subunit 14 (Homo sapiens), O00487. human 26S proteasome, Ub4-pepOG fluorescence polarization; 20S core pre-blocked with epoxomicin. inhibition, % at 20 µM. hit rate 0.59% among 360,000;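 active = inhibition at 20 µM, scaled to each plate's controls, above about 33%, limit read from the data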
Rpn11 confirm: Rpn11 (PSMD14) deubiquitinase inhibitors, confirmation, biochemical, fluorescence polarization, single concentration. shares compounds with Rpn11 block. purified human 26S proteasome, Ub4-pepOG fluorescence polarization; proteasome pretreated with epoxomicin. inhibition, % at 20 µM. hit rate 29% among 1,900. AID 602318, 2012
MMP-2 inh: MMP-2 enzyme inhibition, confirmation, counter-screen for RPN11 inhibitor project, biochemical, fluorescence, single concentration. recombinant MMP-2, FRET peptide cleavage fluorescence. shares compounds with Rpn11 block. hit rate 4% among 1,900. inhibition, % at 20 µM;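 note: human MMP-2 activated beforehand with APMA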
Thrombin inh: bovine thrombin protease inhibition, confirmation, counter-screen for Rpn11 inhibitor project, biochemical, fluorescence polarization, single concentration; shares compounds with Rpn11 block; bovine thrombin cleavage of Ub4-pepOG; inhibition, % at 20 µM; hit rate 13% among 1,900; AID 602333, 2012;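 active = mean inhibition at least 40% at 20 µM, or signal 3 deviations below plate average, so some actives read negative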
Target sequence (P00735 whole entry, looked up): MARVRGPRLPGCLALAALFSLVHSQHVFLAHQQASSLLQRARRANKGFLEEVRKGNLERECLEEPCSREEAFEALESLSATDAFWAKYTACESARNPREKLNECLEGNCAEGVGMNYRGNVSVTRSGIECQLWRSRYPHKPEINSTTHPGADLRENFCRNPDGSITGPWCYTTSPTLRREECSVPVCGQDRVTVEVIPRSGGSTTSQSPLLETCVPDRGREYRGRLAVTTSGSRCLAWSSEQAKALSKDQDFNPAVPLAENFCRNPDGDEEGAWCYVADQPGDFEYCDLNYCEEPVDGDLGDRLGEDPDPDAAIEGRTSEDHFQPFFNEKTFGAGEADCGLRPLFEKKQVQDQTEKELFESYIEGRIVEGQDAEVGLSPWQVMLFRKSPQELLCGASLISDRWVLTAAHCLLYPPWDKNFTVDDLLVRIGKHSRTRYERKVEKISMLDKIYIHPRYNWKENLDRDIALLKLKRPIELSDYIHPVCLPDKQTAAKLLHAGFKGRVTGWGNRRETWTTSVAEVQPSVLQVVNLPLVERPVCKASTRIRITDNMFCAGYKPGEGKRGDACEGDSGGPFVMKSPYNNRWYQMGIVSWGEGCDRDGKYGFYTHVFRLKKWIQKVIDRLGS
Each line names hits and unclear results; the compound was inactive in the other large screens (follow-up assays come after a bar, where shown). A selection: hits, their analogues and other compounds. The true share with any hit is near 2.3%. Cut-off read from the data, not from the text of the source, unless noted: active = inhibition above about 40%; inactive = the rest.

Cc1ccc2nc(NC(=O)c3ccc(S(=O)(=O)N4CCCc5ccccc54)cc3)sc2c1	Rpn11 block 41 | Rpn11 confirm inactive | MMP-2 inh inactive | Thrombin inh inactive
Cc1onc(-c2ccccc2)c1C(=O)Nc1nc2c(s1)C(=O)CC(C)(C)C2	Rpn11 block 117 | Rpn11 confirm inactive | MMP-2 inh inactive | Thrombin inh inactive
C/C(=N/NC(=O)c1cc(-c2cccc([N+](=O)[O-])c2)n[nH]1)c1cccc(O)c1	none
O=C(c1ccco1)N1N=C(c2ccccc2O)CC1c1cccs1 (stereo not drawn)	none (no result: TPT1 inhibitor)
CCSc1nc2sc3c(c2c(=O)n1-c1ccccc1)CCN(C)C3	Rpn11 block 53 | Rpn11 confirm inactive | MMP-2 inh inactive | Thrombin inh inactive
COC(=O)C[C@@H]1C=C[C@H](NC(=O)Nc2cc(F)ccc2F)[C@@H](CO)O1	none (no result: TPT1 inhibitor, Rpn11 block)
COc1cccc(OC)c1C(=O)NCCN1CCN(C(=O)c2c(OC)cccc2OC)CC1	Rpn11 block 134 | Rpn11 confirm inactive | MMP-2 inh inactive | Thrombin inh inactive
OC[C@@H]1CN(Cc2ccc(-c3ccccc3)cc2)C[C@H](n2cnc3c(NCc4ccco4)ncnc32)O1	none (no result: TPT1 inhibitor)
C=CCc1cc(/C=C2/NC(=S)NC2=O)cc(OC)c1O	Rpn11 block 47 | Rpn11 confirm inactive | MMP-2 inh inactive | Thrombin inh inactive
Cc1ccc(S(=O)(=O)C[C@@H]2OC[C@H](C(C)C)N2S(=O)(=O)c2ccc(C)cc2)cc1	none (no result: TPT1 inhibitor, Rpn11 block)
COc1ccc(C2=NC(=O)NC2c2ccc(OC)cc2)cc1 (stereo not drawn)	Rpn11 block 39 | Rpn11 confirm inactive | MMP-2 inh inactive | Thrombin inh inactive
COc1cc(NC(=O)CSc2ncnc3c2cnn3Cc2ccccc2)cc(OC)c1	none
CCn1nc(NC(=O)c2ccccn2)c2cc3cccc(C)c3nc21	Rpn11 block 68 | Rpn11 confirm inactive | MMP-2 inh inactive | Thrombin inh inactive
C=CCNC(=O)c1cccc2c1C(=O)c1ccc(N3CCOCC3)cc1S2(=O)=O	Rpn11 block 49 (no result: TPT1 inhibitor) | Rpn11 confirm inactive | MMP-2 inh inactive | Thrombin inh inactive
O=C(Nc1ccc(-c2nc3ccccc3s2)c(O)c1)C1=COCCO1	Rpn11 block 48 | Rpn11 confirm 43 | MMP-2 inh inactive | Thrombin inh inactive
CCN1CC(O)=C(c2nc3ccccc3s2)C1=N	Rpn11 block 99 | Rpn11 confirm inactive | MMP-2 inh inactive | Thrombin inh inactive
O=C(Nc1ccc(S(=O)(=O)Nc2ncccn2)cc1)c1cnc(Cl)c(Cl)c1	none
Cc1nnn(-c2nonc2N)c1C(=O)NNC(=O)c1ccc(Cl)c(Cl)c1	Rpn11 block 53 | Rpn11 confirm inactive | MMP-2 inh inactive | Thrombin inh inactive
O=C(NCc1ccc(F)cc1)c1cccc2c1C(=O)c1ccc(N3CCOCC3)cc1S2(=O)=O	Rpn11 block 45 (no result: TPT1 inhibitor) | Rpn11 confirm 54 | MMP-2 inh inactive | Thrombin inh inactive
COc1ccc(S(=O)(=O)N2CCCCCC2)cc1C(=O)Nc1ccc(C(=O)N(C)C)cc1	none (no result: TPT1 inhibitor)
CCc1nc2oc3cc(OC)ccc3c(=O)c2c(=O)n1Cc1ccco1	Rpn11 block active | Rpn11 confirm inactive | MMP-2 inh inactive | Thrombin inh inactive
Nc1cc2nc[nH]c2cc1N	Rpn11 block 45 (no result: TPT1 inhibitor) | Rpn11 confirm inactive | MMP-2 inh inactive | Thrombin inh inactive
CCCCCCCCCCCCCCCC[N+](C)(C)Cc1ccc(F)cc1	Rpn11 block 63 (no result: Myeloid diff 2, TPT1 inhibitor) | Rpn11 confirm 88 | MMP-2 inh inactive | Thrombin inh inactive
CN(CCO)c1ccc(C=NNc2ccc([N+](=O)[O-])cc2S(=O)(=O)Nc2ccccc2C(=O)O)cc1	HNF4A DNA FP 47, Rpn11 block 90 (no result: TPT1 inhibitor) | Rpn11 confirm 73 | MMP-2 inh inactive | Thrombin inh inactive
CCOC(=O)CCC(=O)Nc1ccc([N+](=O)[O-])cc1C	HNF4A DNA FP 30, Rpn11 block 138 | Rpn11 confirm inactive | MMP-2 inh inactive | Thrombin inh inactive
Cc1ccc(N=Nc2c(O)[nH]c(=O)[nH]c2=O)cc1S(=O)(=O)Nc1ccc(Br)cc1	Rpn11 block 50 (no result: TPT1 inhibitor) | Rpn11 confirm 108 | MMP-2 inh inactive | Thrombin inh 72
Cc1ccnc2nc(C(=O)Nc3ccc(N4CCOCC4)cc3)nn12	Rpn11 block 133 | Rpn11 confirm inactive | MMP-2 inh inactive | Thrombin inh inactive
CSC1=NC=C(C#N)C2=NC(c3ccc(Cl)cc3)NN12 (stereo not drawn)	none (no result: TPT1 inhibitor)
COc1ccc(Br)c(-c2nnc(CS(=O)(=O)c3ccccc3)o2)c1	none
COC1=C/C(=C/c2c(N)n3nc(CC(=O)N4CCCC4)sc3nc2=O)C=CC1=O	Rpn11 block 70 | Rpn11 confirm inactive | MMP-2 inh inactive | Thrombin inh inactive
O=C(Nc1ccc(Cl)cc1)/C(=C/c1cccc(O)c1)c1nc2ccccc2s1	Rpn11 block 46 (no result: Myeloid diff 2) | Rpn11 confirm inactive | MMP-2 inh inactive | Thrombin inh inactive
Cn1c(=O)oc2cc(S(=O)(=O)NCC3CCCO3)ccc21 (stereo not drawn)	Myeloid diff 2 active, Rpn11 block 76 | Rpn11 confirm inactive | MMP-2 inh inactive | Thrombin inh inactive
CCOc1ccc(N2CC(C(=O)OCC(=O)c3ccc(OC)cc3)CC2=O)cc1 (stereo not drawn)	none
COc1cc(/C=C(\C#N)C(=O)Nc2cc(C(F)(F)F)ccc2Cl)ccc1OCC(=O)Nc1cccc(C(F)(F)F)c1	Rpn11 block 80 | Rpn11 confirm 59 | MMP-2 inh inactive | Thrombin inh inactive
COC(=O)[C@]12C(=O)NC[C@H](CN1c1ccc(Cl)c(C)c1)N2C	none (no result: TPT1 inhibitor)
CC(=O)Nc1ccc(S(=O)(=O)N(Cc2cccnc2)Cc2cc3ccc(C)cc3[nH]c2=O)cc1	none
CCCCOCCCNC(=O)C[C@@H]1C[C@@]2(C(=O)OC)CC(C)(C)CC=C2N(Cc2cccc3ccccc23)C1=O	none (no result: TPT1 inhibitor, Rpn11 block)
Cc1ccc(-n2ncc3c(NCc4ccco4)ncnc32)cc1C	none
Cc1cc(C)nc(NC(=O)/C=C/c2cccs2)c1	none
COc1ccc(CC(=O)Nc2ccc(N(C)C)c3ccccc23)cc1	none

High-throughput results (PubChem)
